# In the library only some 2.6% were active in any assay of this set; here they are far more common.
# AF4-AF9 inh: MLL-AF4/AF9 protein interaction inhibition; AlphaScreen, biotin-AF4 peptide binding to FLAG-AF9; inhibition, % at 10 µM; 350,000 compounds, 0.47% hits;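 active means every replicate reaching a set inhibition limit, whatever the replicate mean, cut at about 25% in these data; inconclusive means mean inhibition reaches that limit but some replicates miss it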;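 further: 0% = plate neutral control median and 100% = total signal loss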
# INS-1E GSIS act: primary screen for activators of insulin secretion dependent on glucose, INS-1E cells, GLuc reporter luminescence; INS-1E GLuc reporter insulin secretion, 2-3 h; activation, % at 16.6 µM; 370,000 compounds, 0.61% hits; AID 743287;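 active means lowest replicate activation of at least 40%, so every replicate reaches that level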;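 further: 0% = median of neutral control wells and 100% = median of IBMX positive control wells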
# rRNA inh HTS: inhibits bacterial ribosomal RNA function over humanized ribosomes. AID 720706. GFP signal change (wild-type ribosome), % (no concentration beside the values). E. coli WT GFP vs humanized-ribosome RFP mutants, fluorescence, 24 h; hits give low values; DMSO median 0, no signal -100. 350,000 compounds, 1.6% hits;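 active means significant combined selectivity score with lowered wild-type GFP, culture density cut under 30%, mutant RFP and density less affected; inactive means any of these conditions unmet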
# E-sel inducer: induces E-selectin expression in human endothelial cells; P16581; HUVEC E-selectin immunofluorescence imaging; normalized: neutral wells 0, TNF-alpha wells 100; activation, % at 7.58 µM; 260,000 compounds, 0.37% hits;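 active means mean E-selectin-positive cell signal at least 10% of the positive control, reached in at least 60% of replicates, without over 20% cell loss; inconclusive means no rule given, readout overlaps actives, possibly toxicity-flagged; inactive means the rest, including those meeting only one limit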
#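 Read-out basis: % PE-positive cells; Test system: HUVEC primary endothelial cells; Technique: immunofluorescence imaging; Dosing: single-point compound dose.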
# RAD52 inh: blocks human RAD52 DNA annealing; recombinant RAD52 DNA annealing, FRET fluorescence; inhibition, % at 18.7 µM; 360,000 compounds, 0.46% hits;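 active means every replicate showing at least 50% inhibition; inconclusive means mean inhibition at least 50% but not in every replicate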
# RAD54 inh: RAD54 (human) branch migration inhibition; Q92698; RAD54 Holliday junction branch migration, FAM/BHQ fluorescence; inhibition, % at 10.4 µM; 360,000 compounds, 0.14% hits;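 active means mean normalized replicate activity at least 40 and at least half of replicates scoring 40 or more; inconclusive means only one of the two criteria met; inactive means mean below 40 and under half of replicates reaching 40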;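 further: 0% = median of neutral control wells and 100% = median of positive control wells; inhibitors cause a drop in the FAM fluorescence signal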
# Target sequence (Q92698 whole entry, looked up): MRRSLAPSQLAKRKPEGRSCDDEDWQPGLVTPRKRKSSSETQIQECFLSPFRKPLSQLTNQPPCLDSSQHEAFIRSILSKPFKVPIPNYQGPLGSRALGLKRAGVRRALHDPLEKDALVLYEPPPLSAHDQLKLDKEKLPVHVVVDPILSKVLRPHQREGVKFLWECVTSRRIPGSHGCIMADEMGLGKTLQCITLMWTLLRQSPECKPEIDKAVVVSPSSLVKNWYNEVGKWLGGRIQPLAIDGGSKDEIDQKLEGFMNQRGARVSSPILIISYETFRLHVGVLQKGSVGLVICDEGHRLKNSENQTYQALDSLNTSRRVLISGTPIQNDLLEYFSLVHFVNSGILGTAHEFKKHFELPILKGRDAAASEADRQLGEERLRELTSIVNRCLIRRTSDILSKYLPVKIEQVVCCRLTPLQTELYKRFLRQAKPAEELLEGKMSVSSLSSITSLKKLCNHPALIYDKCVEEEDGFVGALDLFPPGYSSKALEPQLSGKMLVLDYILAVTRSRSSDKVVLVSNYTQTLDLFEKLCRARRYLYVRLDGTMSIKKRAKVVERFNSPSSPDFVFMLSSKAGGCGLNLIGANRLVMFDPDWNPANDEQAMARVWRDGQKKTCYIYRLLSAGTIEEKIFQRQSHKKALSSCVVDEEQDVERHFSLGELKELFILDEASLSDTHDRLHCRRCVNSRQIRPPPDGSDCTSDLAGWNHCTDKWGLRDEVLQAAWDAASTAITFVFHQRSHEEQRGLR
# Active calls of the source: *; ? = inconclusive; nt = no result shown.
SMILES,AF4-AF9 inh,INS-1E GSIS act,rRNA inh HTS,E-sel inducer,RAD52 inh,RAD54 inh
COc1ccc(NC(=O)Nc2ccc3c(c2)C(=O)N([C@@H](C)CO)C[C@@H](C)[C@@H](CN(C)CC2CC2)OCCCC[C@@H](C)O3)cc1,26*,1,0,0,25,8
Cc1ccc(S(=O)(=O)N(C)C[C@@H]2Oc3cc(C#Cc4ccncc4)ccc3S(=O)(=O)N([C@@H](C)CO)C[C@@H]2C)cc1,0,-1,0,0,-83,14
COc1ccc(S(=O)(=O)N(C)C[C@@H]2OCCCC[C@@H](C)Oc3ccc(NC(=O)Nc4ccccc4)cc3C(=O)N([C@@H](C)CO)C[C@@H]2C)cc1,nt,11,3,0,nt,-25
Cc1ccc2oc(C(=O)N(Cc3ccc(N(C)C)cc3)CC3CCCO3)c(C)c2c1 (centres undefined),28*,-12,6,nt,-25,-2
CCC(=O)N[C@H]1CC[C@H](CC(=O)NCc2ccc(OC)cc2)O[C@H]1CO,-1,13,1,0,-3,0
O=C(Nc1cccnc1)c1ccc(Cl)c(S(=O)(=O)N2CCc3ccccc32)c1,-1,9,-26*,2,-6,nt
COc1cc(OC)c(C(=O)OCC(=O)N(Cc2ccccc2)C(C)(C)C)cc1OC,2,-3,-30*,0,-5,nt
OC(COC(c1ccc(F)cc1)c1ccc(F)cc1)CN1CCCC(C(F)(F)F)C1 (centres undefined),4,-69,-23*,0,-13,-26
O=C(CN1CCN(c2ccc(O)cc2)CC1)Nc1cc(S(=O)(=O)N2CCCC2)ccc1Cl,8,0,-21*,-1,-9,nt
COc1ccc(S(=O)(=O)Nc2ccc3c(c2)C(=O)N([C@@H](C)CO)C[C@H](C)[C@@H](CN(C)S(=O)(=O)c2ccc(OC)cc2)OCCCC[C@H](C)O3)cc1,nt,7,-4,0,nt,15
CC(C)C(=O)Nc1ccc2c(c1)C(=O)N(C)[C@H]1CC[C@@H](CC(=O)NCc3ccc(F)cc3)O[C@H]1CO2,-1,0,0,0,-3,-15
Cc1ccc(-n2c(C)nc3ccsc3c2=O)cc1,0,-9,-36*,nt,-6,-3
Cc1cc(C(=O)Nc2cccc3c2O[C@@H](CN(C)C(=O)Nc2ccccc2)[C@H](C)CN([C@H](C)CO)C3=O)n(C)n1,-3,7,3,0,5,10
CCNC(=O)C[C@@H]1CC[C@@H](NC(=O)C2CCOCC2)[C@@H](CO)O1,1,21,2,1,8,-15
S=C(NN=Cc1ccccn1)N(Cc1ccccn1)Cc1ccccn1,11,5,-11,nt,-15,nt
O=C(Nc1ccc(C(=O)O)cc1)/C(=C\C=C\c1ccccc1)NC(=O)c1cccc(Br)c1,6,-19,-41,nt,-8,nt
COc1ccc2nc3cc([N+](=O)[O-])ccc3c(NNc3ccc([N+](=O)[O-])cc3)c2c1,1,nt,-18*,0,-15,nt
CCC(=O)Nc1nnc(-c2ccc(Cl)s2)o1,-1,11,-17,nt,-10,nt
COc1ccc(OC)c(C(=O)Nc2ccc3[nH]ccc3c2)c1,2,2,-23*,8,-8,nt
C[C@@H]1CN([C@H](C)CO)C(=O)c2cccc(NC(=O)CCCCCC(=O)Nc3ccccc3N)c2O[C@@H]1CN(C)S(=O)(=O)c1cn(C)cn1,0,7,1,391*,0,nt
CCC1C(c2ccccc2)N(C)C(c2ccccc2)CC1(O)c1ccccc1 (centres undefined),1,-8,-56,nt,1,nt
COc1ccc(C#Cc2ccc3c(c2)[C@H]2[C@H](CCN2S(=O)(=O)c2ccc(OC)cc2)[C@H](CO)N3C)cc1,0,9,2,0,-14,5
CC(C)CN(C(=O)COC(=O)/C=C/c1cccs1)c1c(N)n(Cc2ccccc2)c(=O)[nH]c1=O,0,44*,14,1,-8,nt
COc1ccc(S(=O)(=O)N(C)C[C@H]2OCCCC[C@@H](C)Oc3ccc(NC(=O)c4ccccc4)cc3C(=O)N([C@H](C)CO)C[C@@H]2C)cc1,-4,-10,1,0,-33,-3
COc1ccccc1NC(=O)N[C@@H]1CC[C@H](CCn2cc(-c3cccnc3)nn2)O[C@H]1CO,-15,-7,3,0,3,-6
SMILES,AF4-AF9 inh,INS-1E GSIS act,rRNA inh HTS,E-sel inducer,RAD52 inh,RAD54 inh
O=C(/C=C/c1ccccc1[N+](=O)[O-])N1CCCCC1,-1,-2,1,0,-2,nt
CC(C)NC(=O)N(C)C[C@@H]1Oc2ccc(NS(=O)(=O)c3ccc(Cl)cc3)cc2CC(=O)N([C@H](C)CO)C[C@@H]1C,-3,2,-1,1,11,2
Nc1nc(SCc2ccc(Cl)c(Cl)c2)n[nH]1,-4,-9,-37*,0,-6,nt
Nc1nc(Nc2cccc(F)c2)nc(N2CCOCC2)c1[N+](=O)[O-],1,-7,-29*,0,-3,0
Cc1ccc(-c2csc(=Nc3cccnc3)n2CCCn2ccnc2)cc1C,37*,nt,-48,nt,-17,nt
COc1ccc(S(=O)(=O)N2CCCCN3[C@H](C2)[C@@H](c2ccc(C#CCC(C)C)cc2)[C@@H]3CO)cc1,nt,-10,7,-1,nt,-5
COc1ccccc1C(=O)N1C[C@H]2[C@@H](c3ccccc31)[C@@H](CO)N2Cc1ccc(F)cc1,-3,3,-7,0,-3,-5
NCC[C@@H]1CC[C@@H](NC(=O)CCN2CCCCC2)[C@H](CO)O1,19,-7,1,0,3,-18
O=C(NN=Cc1ccc(F)c(F)c1)c1ccc(NS(=O)(=O)c2cccs2)cc1,33*,-20,-21,0,-12,nt
CN1CCN(C(=O)C[C@H]2CC[C@H]3[C@@H](COC[C@@H](O)CN3S(=O)(=O)c3cccc(F)c3)O2)CC1,-1,20,6,0,11,-12
COc1ccc(-c2ccc3[nH]c4c(c3c2)CCN2C[C@@H]([C@H](C)OC(=O)Nc3cc(Cl)cc(Cl)c3)[C@@H](N(C)C(=O)Nc3cc(Cl)cc(Cl)c3)C[C@@H]42)cc1,-4,0,-1,1,-52,3
O=[N+]([O-])c1cc(Cl)ccc1N1CCN(c2cccc(C(F)(F)F)c2)CC1,nt,-24,nt,nt,nt,5
Cc1cc(C(=O)Nc2ccc(C)c(C)c2)n(-c2ccccc2)n1,7,nt,-2,53*,-21,12
O=C(Cc1c[nH]c2ccccc12)N[C@@H](Cc1c[nH]c2ccccc12)C(=O)O,0,53*,7,0,-19,-1
CCCCn1c(=N)n(CC(=O)c2ccc(OC)cc2)c2ccccc21,0,-1,-43*,nt,-9,nt
Cc1ccc(-c2c[n+](CC(=O)Nc3ccc(C)cc3C)c3n2CCC3)cc1,-3,10,-33*,0,-11,-2
C[C@@H]1CN([C@H](C)CO)C(=O)c2cc(N(C)C)ccc2O[C@H]1CN(C)Cc1ccc(-c2ccccc2)cc1,50*,18,-28,nt,-5,nt
COc1ccc(NC(=O)Nc2ccc3c(c2)C(=O)N([C@@H](C)CO)C[C@H](C)[C@@H](CN(C)C(=O)c2ccccc2)OCCCC[C@H](C)O3)cc1,4,-6,-1,0,0,-15
CO[C@@H]1CN(C)C(=O)c2cc(NC(=O)C3CC3)ccc2OC[C@@H](C)N(Cc2ccncc2)C[C@@H]1C,1,-6,-2,0,13,-6

# Source: PubChem BioAssay
